The EC50 is the concentration needed to bring the measured effect to its halfway point.

The target of test [1] is T1, Protein kinase C (PKC) (Homo sapiens) (UniProt O94806+P41743+P17252+P05129+Q05655+P05771+Q05513+Q02156+P24723+Q15139+Q04759). The experiment in a line: Activation of PKC in human platelet assessed as phosphorylation of MARCK at 0.1 uM measured after 10 mins by Western blot analysis. An outline of the steps: (§1)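 Washed human platelets were prewarmed 3 min at 37 °C and exposed to compound for 10 min. They were lysed directly in 2× SDS sample buffer and boiled 5 min, then run on SDS-PAGE. Immunoblots used phospho-specific antibodies (phospho-Ser PKC substrate, p-Akt Ser308, p-ERK, p-p38, p-VASP, p-PKD, p-MARCKS) with HRP anti-rabbit and chemiluminescence. GAPDH served as loading control.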
Background: In western blotting, separated proteins are transferred to a membrane and probed.

The target in test [2] is T1, Protein kinase C (PKC) (Homo sapiens). The experiment in a line: Activation of PKC in human platelet assessed as phosphorylation of PKC substrates at 0.1 uM measured after 10 mins by Western blot analysis. An outline of the steps:
as §1

Test [3] has the same target. The test is described as follows: Activation of PKC in human platelet assessed as phosphorylation of AKT at ser-308 at 0.1 uM measured after 10 mins by Western blot analysis. An outline of the steps:
as §1

The target is the same in test [4]. The test is described as follows: Activation of PKC in human platelet assessed as increase in platelet secretion by measuring ATP release at 0.1 uM measured after 5 mins by luciferin-luciferase assay. An outline of the steps:
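Tyrode's-suspended washed human platelets (3 × 10^8/mL; Ca2+ 2 mM, glucose 11.1 mM, BSA 3.5 mg/mL). Prewarmed 3 min at 37 °C, then incubated 5 min at 37 °C with compound or DMSO vehicle. Spun 1 min at 4 °C; released ATP in supernatant read by luciferin–luciferase reaction. Means ± SEM, n = 3.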

For test [5] the target is unchanged. The experiment in a line: Activation of PKC in human platelet assessed as phosphorylation of VASP at 0.1 uM measured after 10 mins by Western blot analysis. An outline of the steps: as §1
Test [6] deals with Protein kinase C alpha type (Homo sapiens) (UniProt P17252). The experiment in a line: Induction of PKC-alpha translocation from cytosol to plasma membrane in human platelet at 0.1 uM measured after 1 min by Western blot analysis. Summed up:
(§2)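 Platelets were treated with compound for 1 min, then lysed with 0.1% digitonin (4 °C, 3 min) and spun at 14 000 rpm for 10 min; the supernatant was the cytosol. The pellet was extracted with 1% Triton X-100 and respun; that supernatant was the membrane fraction. Both fractions were immunoblotted for PKC-α, -β, -δ and -θ.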

Test [7] concerns the target T1, Protein kinase C (PKC) (Homo sapiens). The experiment in a line: Activation of PKC in human platelet assessed as phosphorylation of PKD at 0.1 uM measured after 10 mins by Western blot analysis. Summed up: as §1
Test [8] deals with Protein kinase C (PKC). The experiment in a line: Activation of PKC in human platelet assessed as induction of platelet aggregation measured within 15 mins by tribidimetric method.
Test [9] concerns the target T1, Protein kinase C (PKC) (Homo sapiens). The test is described as follows: Activation of PKC in human platelet assessed as phosphorylation of p38 at 0.1 uM measured after 10 mins by Western blot analysis. Summed up: as §1
Test [10] concerns the target Protein kinase C beta type (Homo sapiens) (UniProt P05771). The experiment in a line: Induction of PKC-beta1 translocation from cytosol to plasma membrane in human platelet at 0.1 uM measured after 1 min by Western blot analysis. An outline of the steps: as §2
Test [11] concerns the target T1, Protein kinase C (PKC) (Homo sapiens). The test is described as follows: Activation of PKC in human platelet assessed as phosphorylation of ERK at 0.1 uM measured after 10 mins by Western blot analysis. Summed up: as §1
Test [12] addresses Protein kinase C delta type (Homo sapiens) (UniProt Q05655). The experiment in a line: Induction of PKC-delta translocation from cytosol to plasma membrane in human platelet at 0.1 uM measured after 1 min by Western blot analysis. An outline of the steps: as §2
Test [13] has as its target T1, Protein kinase C (PKC) (Homo sapiens). The test is described as follows: Activation of PKC in human platelet assessed as induction of platelet aggregation at 10 uM measured within 15 mins by tribidimetric method. An outline of the steps:
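Washed human platelets in Tyrode's solution (2 mM Ca2+, 11.1 mM glucose, 3.5 mg/mL BSA) at 3 × 10^8 platelets/mL, prewarmed 3 min at 37 °C, then given compound or DMSO vehicle with fast shaking (20 Hz) at 37 °C. Aggregation read turbidimetrically as maximal rise in light transmission at 450 nm within 15 min. Means ± SEM, n = 3.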

Test [14] shares this target. The experiment in a line: Activation of PKC in human platelet assessed as reduction in phosphorylation of VASP at 0.1 uM in presence of PKCalpha/beta inhibitor Go6976 measured after 10 mins by Western blot analysis. An outline of the steps:
(§3)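 Human platelets were pretreated 1 min with Go6976 1 μM or DMSO vehicle, then stimulated with compound. Lysates were made in 2× SDS sample buffer and boiled, then run on SDS-PAGE and nitrocellulose blots. Probes were phospho-specific antibodies (PKC substrates, Akt Ser308, MARCKS, VASP, p38) with chemiluminescent detection. GAPDH was the loading control.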

The target of test [15] is Protein kinase C theta type (Homo sapiens) (UniProt Q04759). The test is described as follows: Induction of PKC-theta translocation from cytosol to plasma membrane in human platelet at 0.1 uM measured after 1 min by Western blot analysis. An outline of the steps:
as §2

Test [16] addresses T1, Protein kinase C (PKC) (Homo sapiens). The experiment in a line: Activation of PKC in human platelet assessed as reduction in phosphorylation of AKT at ser-308 at 0.1 uM in presence of PKCalpha/beta inhibitor Go6976 measured after 10 mins by Western blot analysis. An outline of the steps:
as §3

Test [17] shares this target. The experiment in a line: Activation of PKC in human platelet assessed as reduction in phosphorylation of PKC substrates at 0.1 uM in presence of PKCalpha/beta inhibitor Go6976 measured after 10 mins by Western blot analysis. An outline of the steps:
as §3

Test [18] has the same target. The experiment in a line: Activation of PKC in human platelet assessed as increase in platelet secretion by measuring ATP release at 0.1 uM in presence of PKCalpha/beta inhibitor Go6976 measured after 5 mins by luciferin-luciferase assay. Summed up:
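Washed human platelets at 3 × 10^8/mL in Tyrode's with Ca2+ 2 mM, glucose 11.1 mM and BSA 3.5 mg/mL. Pretreated 1 min with Go6976 1 μM or DMSO vehicle, then compound added. After 5 min at 37 °C, centrifuged at 4 °C; supernatant ATP quantified by luciferin–luciferase assay. Means ± SEM, n = 3.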

Test [19] has the same target. The test is described as follows: Activation of PKC in human platelet assessed as reduction in phosphorylation of p38 at 0.1 in presence of PKCalpha/beta inhibitor Go6976 measured after 10 mins by Western blot analysis. An outline of the steps:
as §3

Test [20] has the same target. The test is described as follows: Activation of PKC in human platelet assessed as reduction in phosphorylation of MARCK at 0.1 uM in presence of PKCalpha/beta inhibitor Go6976 measured after 10 mins by Western blot analysis. An outline of the steps:
as §3

The target is the same in test [21]. The test is described as follows: Activation of PKC in human platelet assessed as increase in platelet secretion by measuring ATP release at 0.1 uM in presence of PKC inhibitor GF109203X measured after 5 mins by luciferin-luciferase assay. Summed up:
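Washed human platelets at 3 × 10^8/mL in Tyrode's with Ca2+ 2 mM, glucose 11.1 mM and BSA 3.5 mg/mL. Prewarmed 3 min at 37 °C, then preincubated 3 min with GF109203X 1 μM before compound. After 5 min at 37 °C, spun at 4 °C; supernatant ATP measured by luciferin–luciferase bioluminescence. Means ± SEM, n = 3.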

Active and inactive are the calls of the source. No cut-off for these calls is given here.

Protein kinase C beta type (Homo sapiens), sequence (P05771 2-671 limits assumed): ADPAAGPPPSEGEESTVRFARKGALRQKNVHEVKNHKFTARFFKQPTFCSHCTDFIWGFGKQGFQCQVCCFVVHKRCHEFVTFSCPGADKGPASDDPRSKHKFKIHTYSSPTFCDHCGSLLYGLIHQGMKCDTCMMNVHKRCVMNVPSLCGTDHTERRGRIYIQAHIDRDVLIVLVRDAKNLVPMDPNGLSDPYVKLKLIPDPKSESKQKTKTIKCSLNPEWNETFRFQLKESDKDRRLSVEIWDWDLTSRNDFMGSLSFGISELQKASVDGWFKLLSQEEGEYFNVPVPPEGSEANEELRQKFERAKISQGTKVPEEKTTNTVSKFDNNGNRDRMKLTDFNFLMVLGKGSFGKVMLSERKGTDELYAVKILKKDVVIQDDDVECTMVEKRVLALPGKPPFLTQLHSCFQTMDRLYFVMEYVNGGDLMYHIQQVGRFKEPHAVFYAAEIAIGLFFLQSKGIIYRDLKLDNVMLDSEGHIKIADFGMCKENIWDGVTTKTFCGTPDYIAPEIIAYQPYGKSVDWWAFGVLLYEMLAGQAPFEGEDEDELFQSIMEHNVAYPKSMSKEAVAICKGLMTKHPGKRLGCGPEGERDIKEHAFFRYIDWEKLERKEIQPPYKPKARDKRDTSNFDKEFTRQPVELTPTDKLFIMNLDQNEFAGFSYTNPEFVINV
Protein kinase C delta type (Homo sapiens), sequence (Q05655 whole entry, looked up): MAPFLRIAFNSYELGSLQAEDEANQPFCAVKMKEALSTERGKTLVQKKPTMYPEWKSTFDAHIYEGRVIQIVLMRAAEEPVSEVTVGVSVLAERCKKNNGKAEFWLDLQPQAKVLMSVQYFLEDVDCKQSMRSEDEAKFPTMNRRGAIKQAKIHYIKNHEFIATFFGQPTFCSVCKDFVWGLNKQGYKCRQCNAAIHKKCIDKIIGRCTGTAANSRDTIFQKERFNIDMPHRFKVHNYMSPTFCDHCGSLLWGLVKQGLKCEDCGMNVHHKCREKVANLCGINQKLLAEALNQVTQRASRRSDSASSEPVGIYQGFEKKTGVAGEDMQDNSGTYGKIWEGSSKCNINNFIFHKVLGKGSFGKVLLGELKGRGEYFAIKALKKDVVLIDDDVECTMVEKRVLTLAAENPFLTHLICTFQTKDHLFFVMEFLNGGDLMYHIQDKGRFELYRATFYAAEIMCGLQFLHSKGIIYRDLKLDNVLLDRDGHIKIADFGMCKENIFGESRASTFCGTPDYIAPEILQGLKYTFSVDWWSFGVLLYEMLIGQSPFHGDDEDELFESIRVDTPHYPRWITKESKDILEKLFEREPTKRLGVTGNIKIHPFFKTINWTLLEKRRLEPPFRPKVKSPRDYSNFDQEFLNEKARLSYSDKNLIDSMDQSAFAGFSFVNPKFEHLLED
Protein kinase C theta type (Homo sapiens), sequence (Q04759 whole entry, looked up): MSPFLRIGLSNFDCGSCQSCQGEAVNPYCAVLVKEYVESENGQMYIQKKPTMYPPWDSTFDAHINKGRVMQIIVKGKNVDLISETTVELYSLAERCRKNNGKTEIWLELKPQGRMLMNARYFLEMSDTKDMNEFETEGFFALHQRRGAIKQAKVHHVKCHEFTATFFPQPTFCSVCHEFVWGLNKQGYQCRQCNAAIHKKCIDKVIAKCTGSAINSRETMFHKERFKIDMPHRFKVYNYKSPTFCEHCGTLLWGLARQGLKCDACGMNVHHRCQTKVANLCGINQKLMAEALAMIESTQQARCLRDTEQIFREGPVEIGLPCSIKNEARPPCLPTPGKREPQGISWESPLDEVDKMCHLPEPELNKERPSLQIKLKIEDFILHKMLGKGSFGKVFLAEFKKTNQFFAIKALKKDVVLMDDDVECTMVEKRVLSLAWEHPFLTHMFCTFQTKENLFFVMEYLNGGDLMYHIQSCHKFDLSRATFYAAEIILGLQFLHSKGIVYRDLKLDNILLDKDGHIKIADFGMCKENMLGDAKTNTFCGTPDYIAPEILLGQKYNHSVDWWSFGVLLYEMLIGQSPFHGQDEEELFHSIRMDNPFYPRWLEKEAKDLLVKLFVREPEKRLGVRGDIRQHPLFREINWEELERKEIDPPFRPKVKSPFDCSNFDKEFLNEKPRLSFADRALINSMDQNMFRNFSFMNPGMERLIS

Take `C/C=C(/C)C(=O)O[C@H]1C(C)=C[C@]23C(=O)[C@@H](C=C(CO)[C@@H](O)[C@]12O)[C@H]1[C@@H](C[C@H]3C)C1(C)C` [INGENOL MEBUTATE]: the outcome in test [1], in test [2], in [3], in test [4], in test [5] and in [6] was Active. The result in [7], in [9], in [10], in test [11] and in test [12] was Active. In addition, the EC50 in [8] amounted to 0.0725 µM.
In the case of `C/C=C(/C)C(=O)O[C@H]1C(C)=C[C@]23C(=O)[C@@H](C=C(C)[C@@H](O)[C@]12O)[C@H]1[C@@H](C[C@H]3C)C1(C)C`, in test [8], the EC50 stood at 5.04 µM.
For the compound `C=C1[C@H](OC(C)=O)CC(=O)C(C)(C)/C=C/[C@@H](C)C(=O)[C@@]2(OC(C)=O)C[C@@](C)(OC(C)=O)[C@H](OC(C)=O)[C@@H]2[C@H]1OC(C)=O`, the result in [13] was inactive.
Regarding `CCCCCCCCCCCCCC(=O)O[C@@H]1[C@@H](C)[C@@]2(O)[C@@H](C=C(CO)C[C@]3(O)C(=O)C(C)=C[C@@H]23)[C@@H]2C(C)(C)[C@]12OC(C)=O`, the result in test [1], in test [15], in [2], in [3], in test [4] and in [5] was Active. In addition, the outcome in [6], in [7], in test [9], in test [10], in [11] and in test [12] was Active. Moreover, the outcome in test [14], in test [16], in [17], in test [18], in [19] and in [20] was inactive. In test [21], the outcome was inactive.
As for `C=C1[C@H](OC(C)=O)CC(=O)C(C)(C)/C=C/[C@@H](C)C(=O)[C@@]2(OC(C)=O)C[C@@](C)(OC(=O)c3ccccc3)[C@H](OC(C)=O)[C@@H]2[C@H]1OC(C)=O`, in test [13], the outcome was inactive.
Still for that read-out and setting: next, `CC(=O)O[C@@H]1[C@H]2[C@@H](OC(=O)c3ccccc3)[C@@H](C)C[C@]2(OC(C)=O)[C@@H](OC(C)=O)[C@]2(C)OC[C@]13C(=O)C=C[C@H](C(C)(C)OC(C)=O)[C@@H]23`: “inactive”.
On to `C/C=C(/C)C(=O)OC[C@]1(C)[C@H]2[C@@H]3C=C(COC(C)=O)C[C@]4(O)C(=O)C(C)=C[C@H]4[C@@]3(O)[C@H](C)C[C@]21OC(=O)C(C)C`, for which the EC50 in [8] was determined as 6.08 µM.

Values taken from ChEMBL document CHEMBL4041497, “Isolation of Phorbol Esters from Euphorbia grandicornis and Evaluation of Protein Kinase C- and Human Platelet-Activating Effects of Euphorbiaceae Diterpenes” (J Nat Prod, 2016).
